For seven compounds, MIC, MIC50 and Activity results are on record in ChEMBL document CHEMBL2146464, “Structure-activity relationship study of nitrosopyrimidines acting as antifungal agents” (Bioorg Med Chem, 2012).

Structures are written as SMILES. Values after ≈ are worked out from the molar mass of the structure shown. Active and inactive are the calls of the source. The rule behind the calls is not given here.

Assay [1] concerns Candida albicans. Kind of assay: Antifungal activity against Candida albicans ATCC 10231 after 48 hrs by NCCLS broth microdilution method. The format is functional. Particulars: ATCC 10231, 48 h, read-out: MIC100. In a few lines: (§1)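 Yeast MIC by NCCLS M27-A3 broth microdilution in RPMI-1640 buffered to pH 7.0 with MOPS. Twofold dilutions of 250–0.98 µg/mL, final DMSO ≤1%. Inoculum 1–5 × 10³ CFU/mL. Incubated at 30 °C in a moist dark chamber. Read visually at 48 h. MIC100 is the lowest concentration with no visible growth versus drug-free control.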
Background: In broth dilution the organism is exposed to a series of concentrations in liquid medium.

Assay [2] concerns Candida tropicalis. Kind of assay: Antifungal activity against Candida tropicalis after 48 hrs by NCCLS broth microdilution method. Particulars: read-out: MIC100. The format is functional. An outline of the steps:
as §1

The subject of assay [3] is Cryptococcus neoformans. Kind of assay: Antifungal activity against Cryptococcus neoformans ATCC 32264 after 48 hrs by NCCLS broth microdilution method. As to conditions: ATCC 32264, 48 h, read-out: MIC100. The assay is classed as functional. An outline of the steps: as §1
Assay [4] concerns Aspergillus flavus. Kind of assay: Antifungal activity against Aspergillus flavus ATCC 9170 by NCCLS broth microdilution method. The format is functional. Particulars: read-out: MIC100. In a few lines:
(§2)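 MIC by broth microdilution per NCCLS M27-A3/M38-A2 in RPMI-1640 buffered to pH 7.0 with MOPS. Twofold dilutions from 250–0.98 µg/mL, final DMSO ≤1%. Inoculum 1–5 × 10³ CFU/mL. Incubated in a moist dark chamber, 30 °C for Aspergillus and 28–30 °C for dermatophytes. Read visually when control growth allowed. Endpoint is the lowest concentration giving total inhibition of visible growth (MIC100).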

In assay [5] the test system is Aspergillus fumigatus. Kind of assay: Antifungal activity against Aspergillus fumigatus ATCC 26934 by NCCLS broth microdilution method. The format is functional. As to conditions: read-out: MIC100. An outline of the steps:
as §2

Assay [6] deals with Aspergillus niger. Kind of assay: Antifungal activity against Aspergillus niger ATCC 9029 by NCCLS broth microdilution method. As to conditions: read-out: MIC100. The assay is classed as functional. An outline of the steps:
as §2

Assay [7] deals with Nannizzia gypsea. Kind of assay: Antifungal activity against Microsporum gypseum CCC 115 by NCCLS broth microdilution method. The assay is classed as functional. As to conditions: read-out: MIC100. In a few lines: as §2
Assay [8] relates to Trichophyton rubrum. Kind of assay: Antifungal activity against Trichophyton rubrum CCC 110 by NCCLS broth microdilution method. The format is functional. As to conditions: read-out: MIC100. An outline of the steps:
as §2

In assay [9] the test system is Trichophyton mentagrophytes. Kind of assay: Antifungal activity against Trichophyton mentagrophytes ATCC 9972 by NCCLS broth microdilution method. The assay is classed as functional. As to conditions: read-out: MIC100. An outline of the steps:
as §2

Assay [10] has as its system Candida tropicalis. Kind of assay: Antifungal activity against Candida tropicalis by microplate reader analysis. The assay is classed as functional.
Assay [11] relates to Candida albicans. Kind of assay: Antifungal activity against Candida albicans ATCC 10231 after 24 hrs by microplate reader analysis. The assay is classed as functional. Particulars: ATCC 10231, 24 h. An outline of the steps: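 96-well RPMI-1640 wells with compound at final 250–0.98 µg/mL (DMSO ≤1%). Inoculum 100 µL, 1–5 × 10³ CFU/mL, 200 µL final. Each well includes growth (DMSO, no compound) and sterility controls. % inhibition = 100 − (CTW−SCW)/(GCW−SCW) × 100, run in duplicate.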

Assay [12] has as its system Cryptococcus neoformans. Kind of assay: Antifungal activity against Cryptococcus neoformans ATCC 32264 after 48 hrs by microplate reader analysis. The format is functional. As to conditions: ATCC 32264, 48 h. In a few lines:
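Microplate growth-inhibition assay in RPMI-1640, compound at final 250–0.98 µg/mL (DMSO ≤1%). Inoculum 1–5 × 10³ CFU/mL. Sterility and DMSO growth controls included. Percent inhibition is computed from blank-corrected OD relative to the growth control, tested in duplicate.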

Assay [13] has as its system Candida albicans. Kind of assay: Antifungal activity against Candida albicans ATCC 10231 at 0.98 to 250 ug/mL after 48 hrs by NCCLS broth microdilution method. The assay is classed as functional, organism-based. In a few lines: as §1
Assay [14] relates to Candida tropicalis. Kind of assay: Antifungal activity against Candida tropicalis at 0.98 to 250 ug/mL after 48 hrs by NCCLS broth microdilution method. The assay is classed as functional, organism-based. An outline of the steps: as §1
Assay [15] has as its system Cryptococcus neoformans. Kind of assay: Antifungal activity against Cryptococcus neoformans ATCC 32264 at 0.98 to 250 ug/mL after 48 hrs by NCCLS broth microdilution method. The assay is classed as functional, organism-based. An outline of the steps: as §1
The subject of assay [16] is Aspergillus flavus. Kind of assay: Antifungal activity against Aspergillus flavus ATCC 9170 at 0.98 to 250 ug/mL by NCCLS broth microdilution method. The assay is classed as functional, organism-based. In a few lines:
as §2

For assay [17], the system named is Aspergillus fumigatus. Kind of assay: Antifungal activity against Aspergillus fumigatus ATCC 26934 at 0.98 to 250 ug/mL by NCCLS broth microdilution method. The format is functional, organism-based. An outline of the steps:
as §2

Assay [18] concerns Aspergillus niger. Kind of assay: Antifungal activity against Aspergillus niger ATCC 9029 at 0.98 to 250 ug/mL by NCCLS broth microdilution method. The format is functional, organism-based. In a few lines: as §2
In assay [19] the test system is Nannizzia gypsea. Kind of assay: Antifungal activity against Microsporum gypseum CCC 115 at 0.98 to 250 ug/mL by NCCLS broth microdilution method. The assay is classed as functional, organism-based. An outline of the steps: as §2
Assay [20] concerns Trichophyton rubrum. Kind of assay: Antifungal activity against Trichophyton rubrum CCC 110 at 0.98 to 250 ug/mL by NCCLS broth microdilution method. The assay is classed as functional, organism-based. An outline of the steps:
as §2

Assay [21] concerns Trichophyton mentagrophytes. Kind of assay: Antifungal activity against Trichophyton mentagrophytes ATCC 9972 at 0.98 to 250 ug/mL by NCCLS broth microdilution method. The format is functional, organism-based. In a few lines:
as §2

As usually defined, the MIC50 is an inhibitory concentration at the 50% level, which refers to growth in some studies and to a panel of isolates in others. Low readings indicate higher susceptibility, high ones lower susceptibility.

For `CC(=O)N1CCN(c2ccc(OCC3COC(Cn4ccnc4)(c4ccc(Cl)cc4Cl)O3)cc2)CC1` (stereo unspecified) [KETOCONAZOLE], the MIC in the assay with Candida albicans [1] is 0.98 µg/mL (≈ 1.84 µM); in the assay on Candida tropicalis [2] it was 0.49 µg/mL (≈ 0.922 µM); with Cryptococcus neoformans [3] it was 0.25 µg/mL (≈ 0.47 µM); in the assay on Aspergillus flavus [4], 0.12 µg/mL (≈ 0.226 µM); in the assay with Aspergillus fumigatus [5], 0.49 µg/mL (≈ 0.922 µM); with Aspergillus niger [6] it was 0.25 µg/mL (≈ 0.47 µM). The MIC with Nannizzia gypsea [7] is 0.06 µg/mL (≈ 0.113 µM); in the assay with Trichophyton rubrum [8] it was 0.03 µg/mL (≈ 0.0565 µM); in [9], 0.03 µg/mL (≈ 0.0565 µM).
As to `C[C@@H]1[C@H](O)[C@@H](C)/C=C/C=C/C=C/C=C/C=C/C=C/C=C/[C@H](O[C@@H]2O[C@H](C)[C@@H](O)[C@H](N)[C@@H]2O)C[C@@H]2O[C@](O)(C[C@@H](O)C[C@@H](O)[C@H](O)CC[C@@H](O)C[C@@H](O)CC(=O)O[C@H]1C)C[C@H](O)[C@H]2C(=O)O` [AMPHOTERICIN B], the MIC in the assay on Candida albicans [1] turned out to be 0.98 µg/mL (≈ 1.06 µM); in the assay on Candida tropicalis [2] it was 0.98 µg/mL (≈ 1.06 µM); in the assay on Cryptococcus neoformans [3], 0.25 µg/mL (≈ 0.271 µM); with Aspergillus flavus [4] it was 0.49 µg/mL (≈ 0.53 µM); in the assay with Aspergillus fumigatus [5] it was 0.49 µg/mL (≈ 0.53 µM); in the assay on Aspergillus niger [6], 0.49 µg/mL (≈ 0.53 µM). Also, the MIC stood at 0.12 µg/mL (≈ 0.13 µM) in the assay on Nannizzia gypsea [7], 0.06 µg/mL (≈ 0.0649 µM) with Trichophyton rubrum [8] and 0.06 µg/mL (≈ 0.0649 µM) in assay [9]. Besides, the results for the MIC50 in the assay on Candida tropicalis [10], against Candida albicans [11] and with Cryptococcus neoformans [12] were 0.49 µg/mL (≈ 0.53 µM), 0.49 µg/mL (≈ 0.53 µM) and 0.98 µg/mL (≈ 1.06 µM), respectively.
For `CN(C/C=C/C#CC(C)(C)C)Cc1cccc2ccccc12` [TERBINAFINE], the MIC with Candida albicans [1] was 0.98 µg/mL (≈ 3.36 µM); in the assay with Candida tropicalis [2], 1.95 µg/mL (≈ 6.69 µM); in the assay with Cryptococcus neoformans [3], 0.49 µg/mL (≈ 1.68 µM); in the assay on Aspergillus flavus [4] it was 0.98 µg/mL (≈ 3.36 µM); in the assay on Aspergillus fumigatus [5] it was 0.98 µg/mL (≈ 3.36 µM); in the assay with Aspergillus niger [6] it was 1.96 µg/mL (≈ 6.73 µM). For the same compound, the MIC in the assay with Nannizzia gypsea [7] came out at 0.04 µg/mL (≈ 0.137 µM); in the assay with Trichophyton rubrum [8] it was 0.01 µg/mL (≈ 0.0343 µM); in assay [9], 0.03 µg/mL (≈ 0.103 µM).
With `Nc1nc2c(c(OCC3CCCCC3)n1)NC(=O)[C@H](Cc1ccccc1)N2`, the outcome in the assay with Candida albicans [13], in the assay with Candida tropicalis [14], in the assay on Cryptococcus neoformans [15], with Aspergillus flavus [16], in the assay with Aspergillus fumigatus [17] and with Aspergillus niger [18] was inactive. Besides, the result (in the assay on Nannizzia gypsea [19]; with Trichophyton rubrum [20]; in [21]) was inactive.
For the compound `CNc1nc(N)nc(NCc2ccccc2)c1N=O`, the result in the assay with Candida albicans [13], in the assay with Candida tropicalis [14], with Cryptococcus neoformans [15], with Aspergillus flavus [16], in the assay on Aspergillus fumigatus [17] and with Aspergillus niger [18] was inactive. Further, the result (with Nannizzia gypsea [19]; with Trichophyton rubrum [20]; in assay [21]) was inactive.
Turning to `COc1nc(N)nc(NCCO)c1N=O`, the result in the assay with Candida albicans [13], with Candida tropicalis [14], in the assay on Cryptococcus neoformans [15], in the assay on Aspergillus flavus [16], in the assay on Aspergillus fumigatus [17] and with Aspergillus niger [18] was inactive. Further, the outcome (with Nannizzia gypsea [19]; with Trichophyton rubrum [20]; in assay [21]) was inactive.
With `COc1nc(N)nc(NCCOCCO)c1N=O`, the result in the assay with Candida albicans [13], in the assay with Candida tropicalis [14], in the assay with Cryptococcus neoformans [15], in the assay with Aspergillus flavus [16], in the assay on Aspergillus fumigatus [17] and in the assay with Aspergillus niger [18] was inactive. In addition, the result (in the assay on Nannizzia gypsea [19]; in the assay with Trichophyton rubrum [20]; in assay [21]) was inactive.
